# Measurements as given in ChEMBL document CHEMBL1154126, “Sulforaphane induces cell-cycle arrest and apoptosis in cultured human lung adenocarcinoma LTEP-A2 cells and retards growth of LTEP-A2 xenografts in vivo” (J Nat Prod, 2008).
# Legend:
# [1] = Antiproliferative activity against human LS 174T cells; assay type: functional, cell-based; conditions: LS174T
# [2] = Antiproliferative activity against human LTEP-A2 cells assessed as viable cells at 25 uM after 24 hrs by trypan blue exclusion assay; assay type: functional; conditions: LTEP-A2, 24 h, read-out: Activity
# How it was run: (§1)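 Suspension-grown LTEP-A2 cells in RPMI 1640 with 20% heat-inactivated bovine serum, penicillin and streptomycin. Exponentially growing cells were added at 400 000 cells/mL to medium with 6.25–50 µM compound. Trypan blue-excluding cells were counted at 3, 24, 48 and 72 h relative to controls. IC50 was interpolated from 24 h dose-response curves. Three independent experiments, mean ± SD.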
# [3] = Antiproliferative activity against human LTEP-A2 cells assessed as viable cells at 12.5 uM after 24 hrs by trypan blue exclusion assay; assay type: functional; conditions: LTEP-A2, 24 h, read-out: Activity; how it was run: as §1
# OVCAR-3 = experiment: Antiproliferative activity against human OVCAR-3 cells; assay type: functional, cell-based
# [4] = Antiproliferative activity against human LTEP-A2 cells after 24 hrs by trypan blue exclusion assay; assay type: functional, cell-based; conditions: LTEP-A2, 24 h; how it was run: as §1
# LTEP-A2 = experiment: Antiproliferative activity against human LTEP-A2 cells by trypan blue exclusion assay; assay type: functional, cell-based; how it was run: as §1
# DU-145 = experiment: Antiproliferative activity against human DU145 cells assessed as viable cells after 24 hrs; conditions: DU-145, 24 h
# Jurkat = experiment: Antiproliferative activity against human lymphoblastoid cells using annexin-V FITC and PI staining by flow cytometry
smiles,measurement,setting,value
S=C=NCCc1ccccc1 [PHENETHYLISOTHIOCYANATE],IC50,[1],7 µM
same,viability at 25 µM,[2],81%
same,viability at 12.5 µM,[3],12%
same,IC50,OVCAR-3,23.2 µM
same,IC50,[4],20 µM
same,Activity,LTEP-A2,Dose-dependent effect
C[S+]([O-])CCCCN=C=S (stereo not given) [SULFORAPHANE],IC50,DU-145,10 µM
same,IC50,[1],95 µM
same,IC50,Jurkat,3.8 µM
same,IC50,[4],6.25 µM
